Numbering of substitutions follows the chain as printed.
system: T1, OR4N2; details: stereoisomer not certain
T1 sequence (whole entry): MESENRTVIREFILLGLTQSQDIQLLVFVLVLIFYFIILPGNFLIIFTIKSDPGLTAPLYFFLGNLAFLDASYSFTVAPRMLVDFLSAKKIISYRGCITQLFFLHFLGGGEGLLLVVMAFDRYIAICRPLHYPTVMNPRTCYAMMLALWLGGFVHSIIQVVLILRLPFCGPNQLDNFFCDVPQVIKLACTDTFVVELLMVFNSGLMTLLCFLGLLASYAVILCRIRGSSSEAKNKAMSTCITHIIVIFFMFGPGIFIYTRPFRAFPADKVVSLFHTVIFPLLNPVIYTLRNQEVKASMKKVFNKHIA
Summary of the method: (§1)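 Transient luciferase assays in mammalian cell lines were common, though methods varied by source. The values come from published papers and their supplementary material, with extra details from the original authors when needed. Responsive refers to a measured signal the original authors judged statistically different from baseline, and non-responsive (inactive) to the remainder.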
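Further: active if original authors judged signal statistically different from baseline.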

Odorant receptor agonist call, inactive:
CCCCCCC=CCCC=O
CCCC(S)CCOC(C)=O (configuration not stated)
O=c1ccc2ccccc2o1
Cc1cnc(C)c(C)n1
CC1=C(O)C(=O)C(C)O1 (configuration not stated)
CCC1OC(=O)C(O)=C1C (configuration not stated)
CCC1OC(C)=C(O)C1=O (configuration not stated)
CC1=C(O)C(=O)OC1C (configuration not stated)
CC1=NC(C)C(C)S1 (configuration not stated)

biological target: T2, OR4N4 (Homo sapiens) (UniProt Q8N0Y3); details: stereoisomer not certain
T2 sequence (whole entry): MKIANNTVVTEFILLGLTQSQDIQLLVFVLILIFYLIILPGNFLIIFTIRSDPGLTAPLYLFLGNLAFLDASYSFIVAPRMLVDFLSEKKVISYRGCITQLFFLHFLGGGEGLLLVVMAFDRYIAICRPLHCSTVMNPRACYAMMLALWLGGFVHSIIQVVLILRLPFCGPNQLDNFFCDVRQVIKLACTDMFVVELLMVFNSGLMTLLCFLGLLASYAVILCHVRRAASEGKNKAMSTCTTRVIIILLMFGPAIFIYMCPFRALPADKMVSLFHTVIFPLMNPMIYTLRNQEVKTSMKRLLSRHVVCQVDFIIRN
Summary of the method: as §1

Odorant receptor agonist call, inactive:
CC1CCCCCCCCCCCCC(=O)C1 (configuration not stated)
CCC(S)C(C)CO (configuration not stated)
CCCCC(S)C(C)CO (configuration not stated)
CCCCCCC=CCCC=O
CCCCCC(S)C(C)CO (configuration not stated)
CCCC(S)CCOC(C)=O (configuration not stated)
CC(=O)c1c(C)c([N+](=O)[O-])c(C(C)(C)C)c([N+](=O)[O-])c1C
Cc1cnc(C)c(C)n1
CC1=C(O)C(=O)C(C)O1 (configuration not stated)
CCC1OC(=O)C(O)=C1C (configuration not stated)
CC(CO)CS (configuration not stated)
CCCCCC(=O)C(C)C(C)=O (configuration not stated)
CCC1OC(C)=C(O)C1=O (configuration not stated)
CC1=C(O)C(=O)OC1C (configuration not stated)
CC1=NC(C)C(C)S1 (configuration not stated)

biological target: T3, OR4N5 (Homo sapiens) (UniProt Q8IXE1); details: stereoisomer not certain
T3 sequence (whole entry): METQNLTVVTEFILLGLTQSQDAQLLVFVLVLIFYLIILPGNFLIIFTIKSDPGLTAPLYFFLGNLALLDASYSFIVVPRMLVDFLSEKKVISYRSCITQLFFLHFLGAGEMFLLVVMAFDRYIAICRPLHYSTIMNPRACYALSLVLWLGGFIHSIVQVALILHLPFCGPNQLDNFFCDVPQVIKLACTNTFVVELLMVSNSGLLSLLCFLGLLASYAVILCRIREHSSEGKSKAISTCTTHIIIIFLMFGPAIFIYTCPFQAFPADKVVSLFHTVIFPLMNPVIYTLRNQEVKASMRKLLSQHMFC
Summary of the method: as §1

Odorant receptor agonist call, inactive:
CC1CCCCCCCCCCCCC(=O)C1 (configuration not stated)
CCC(S)C(C)CO (configuration not stated)
CCCCC(S)C(C)CO (configuration not stated)
CCCCCCC=CCCC=O
CCCCCC(S)C(C)CO (configuration not stated)
CCCC(S)CCOC(C)=O (configuration not stated)
CC(=O)c1c(C)c([N+](=O)[O-])c(C(C)(C)C)c([N+](=O)[O-])c1C
Cc1cnc(C)c(C)n1
CC1=C(O)C(=O)C(C)O1 (configuration not stated)
CCC1OC(=O)C(O)=C1C (configuration not stated)
CC(CO)CS (configuration not stated)
CCCCCC(=O)C(C)C(C)=O (configuration not stated)
CCC1OC(C)=C(O)C1=O (configuration not stated)
CC1=C(O)C(=O)OC1C (configuration not stated)
CC1=NC(C)C(C)S1 (configuration not stated)

biological target: T4, OR4P4 (Homo sapiens) (UniProt Q8NGL7); details: stereoisomer not certain
T4 sequence (whole entry): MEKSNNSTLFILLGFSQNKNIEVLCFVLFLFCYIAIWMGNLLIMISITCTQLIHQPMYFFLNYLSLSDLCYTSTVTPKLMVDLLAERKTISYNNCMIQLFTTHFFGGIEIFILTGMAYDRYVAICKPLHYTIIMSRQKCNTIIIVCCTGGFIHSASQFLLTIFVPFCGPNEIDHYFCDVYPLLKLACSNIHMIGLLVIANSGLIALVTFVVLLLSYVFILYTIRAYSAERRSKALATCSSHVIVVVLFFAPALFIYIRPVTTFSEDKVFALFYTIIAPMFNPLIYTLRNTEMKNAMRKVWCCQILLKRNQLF
Summary of the method: as §1

Odorant receptor agonist call, inactive:
CC1CCCCCCCCCCCCC(=O)C1 (configuration not stated)
CCC(S)C(C)CO (configuration not stated)
CCCCC(S)C(C)CO (configuration not stated)
CCCCCCC=CCCC=O
CCCCCC(S)C(C)CO (configuration not stated)
CCCC(S)CCOC(C)=O (configuration not stated)
CC(=O)c1c(C)c([N+](=O)[O-])c(C(C)(C)C)c([N+](=O)[O-])c1C
Cc1cnc(C)c(C)n1
CC1=C(O)C(=O)C(C)O1 (configuration not stated)
CCC1OC(=O)C(O)=C1C (configuration not stated)
CC(CO)CS (configuration not stated)
CCCCCC(=O)C(C)C(C)=O (configuration not stated)
CCC1OC(C)=C(O)C1=O (configuration not stated)
CC1=C(O)C(=O)OC1C (configuration not stated)
CC1=NC(C)C(C)S1 (configuration not stated)

biological target: T5, OR4Q3 (Homo sapiens) (UniProt Q8NH05); details: stereoisomer not certain
T5 sequence (whole entry): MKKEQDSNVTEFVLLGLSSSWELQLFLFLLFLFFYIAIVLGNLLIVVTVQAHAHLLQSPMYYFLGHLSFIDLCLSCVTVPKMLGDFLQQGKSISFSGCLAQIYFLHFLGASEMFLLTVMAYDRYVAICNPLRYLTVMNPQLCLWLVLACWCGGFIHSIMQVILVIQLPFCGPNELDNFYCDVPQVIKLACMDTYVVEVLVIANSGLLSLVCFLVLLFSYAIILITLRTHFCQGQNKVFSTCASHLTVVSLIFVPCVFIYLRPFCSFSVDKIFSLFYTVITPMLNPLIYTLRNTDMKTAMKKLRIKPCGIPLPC
Summary of the method: as §1

Odorant receptor agonist call, inactive:
CC1CCCCCCCCCCCCC(=O)C1 (configuration not stated)
CCC(S)C(C)CO (configuration not stated)
CCCCC(S)C(C)CO (configuration not stated)
CCCCCCC=CCCC=O
CCCCCC(S)C(C)CO (configuration not stated)
CCCC(S)CCOC(C)=O (configuration not stated)
CC(=O)c1c(C)c([N+](=O)[O-])c(C(C)(C)C)c([N+](=O)[O-])c1C
Cc1cnc(C)c(C)n1
CC1=C(O)C(=O)C(C)O1 (configuration not stated)
CCC1OC(=O)C(O)=C1C (configuration not stated)
CC(CO)CS (configuration not stated)
CCCCCC(=O)C(C)C(C)=O (configuration not stated)
CCC1OC(C)=C(O)C1=O (configuration not stated)
CC1=C(O)C(=O)OC1C (configuration not stated)
CC1=NC(C)C(C)S1 (configuration not stated)

system: T6, OR4Q3 T135A; details: stereoisomer not certain
T6 sequence (whole entry): T5 sequence (whole entry) with T135A
Summary of the method: as §1

Odorant receptor agonist call, inactive:
CCCCCCC=CCCC=O
CCCC(S)CCOC(C)=O (configuration not stated)
Cc1cnc(C)c(C)n1
CC1=C(O)C(=O)C(C)O1 (configuration not stated)
CCC1OC(=O)C(O)=C1C (configuration not stated)
CCC1OC(C)=C(O)C1=O (configuration not stated)
CC1=C(O)C(=O)OC1C (configuration not stated)
CC1=NC(C)C(C)S1 (configuration not stated)

biological target: T7, OR4S1 (Homo sapiens) (UniProt Q8NGB4); details: stereoisomer not certain
T7 sequence (whole entry): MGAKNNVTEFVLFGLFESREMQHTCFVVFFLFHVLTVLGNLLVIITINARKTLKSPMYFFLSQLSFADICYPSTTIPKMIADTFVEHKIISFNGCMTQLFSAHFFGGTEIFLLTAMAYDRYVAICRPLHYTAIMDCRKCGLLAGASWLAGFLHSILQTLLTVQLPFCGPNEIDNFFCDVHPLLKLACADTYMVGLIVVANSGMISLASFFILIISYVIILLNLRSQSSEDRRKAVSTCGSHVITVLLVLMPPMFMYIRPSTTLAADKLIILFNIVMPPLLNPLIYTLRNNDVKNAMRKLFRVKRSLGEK
Summary of the method: as §1

Odorant receptor agonist call, inactive:
CC1CCCCCCCCCCCCC(=O)C1 (configuration not stated)
CCC(S)C(C)CO (configuration not stated)
CCCCC(S)C(C)CO (configuration not stated)
CCCCCCC=CCCC=O
CCCCCC(S)C(C)CO (configuration not stated)
CCCC(S)CCOC(C)=O (configuration not stated)
CC(=O)c1c(C)c([N+](=O)[O-])c(C(C)(C)C)c([N+](=O)[O-])c1C
Cc1cnc(C)c(C)n1
CC1=C(O)C(=O)C(C)O1 (configuration not stated)
CCC1OC(=O)C(O)=C1C (configuration not stated)
CC(CO)CS (configuration not stated)
CCCCCC(=O)C(C)C(C)=O (configuration not stated)
CCC1OC(C)=C(O)C1=O (configuration not stated)
CC1=C(O)C(=O)OC1C (configuration not stated)
CC1=NC(C)C(C)S1 (configuration not stated)

— the M2OR odorant receptor database
